Screening results (PubChem)
Only some compounds are listed: those with a hit (about 1% of all), similar ones and a draw of the others.
LYPLA2 counter: counter-screen for PME1 inhibitors: inhibitors of human LYPLA2 | AID 2177 | O95372 | recombinant LYPLA2, FP-Rh probe fluorescence polarization | inhibition, % at 5.9 µM | 320,000 compounds, 0.38% hits;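 active = inhibition above the screen-wide mean plus 3 SD, limit set per campaign, cut at about 26% in these data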;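 also: 0% = LYPLA2 with DMSO and 100% = wells lacking LYPLA2 enzyme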
Target sequence (O95372 whole entry, looked up): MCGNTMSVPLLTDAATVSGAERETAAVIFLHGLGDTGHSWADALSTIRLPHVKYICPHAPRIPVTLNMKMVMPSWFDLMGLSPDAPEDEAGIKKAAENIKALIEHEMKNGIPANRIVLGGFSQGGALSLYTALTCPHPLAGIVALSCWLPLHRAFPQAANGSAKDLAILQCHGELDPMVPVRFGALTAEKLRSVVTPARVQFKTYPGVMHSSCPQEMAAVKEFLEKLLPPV
LYPLA1 counter: blocks human lysophospholipase 1, a PME1 counter-screen | recombinant LYPLA1, FP-Rh probe fluorescence polarization | inhibition, % at 5.9 µM | 320,000 compounds, 0.16% hits | AID 2174 | O75608;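 active = inhibition above the mean of all tested compounds plus 3 SD, set per campaign, cut at about 14% in these data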;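 also: inhibitors block serine hydrolase probe labeling of LYPLA1 so polarization falls; 0% = enzyme with DMSO and 100% = wells lacking LYPLA1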
Target sequence (O75608 whole entry, looked up): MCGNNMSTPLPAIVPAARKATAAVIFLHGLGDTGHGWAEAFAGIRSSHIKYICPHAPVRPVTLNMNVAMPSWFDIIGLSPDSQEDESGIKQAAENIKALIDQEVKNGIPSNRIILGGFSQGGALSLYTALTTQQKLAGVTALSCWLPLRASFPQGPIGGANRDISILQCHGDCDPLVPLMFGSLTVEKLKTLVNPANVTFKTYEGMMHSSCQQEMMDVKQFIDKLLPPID
procasp3 activ: activates human procaspase-3. P42574. recombinant procaspase-3 D3A, Ac-DEVD-pNA absorbance 405 nm. activation, % at 8.5 µM. 330,000 compounds, 0.11% hits. AID 463141;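 active = activation above the mean of all tested compounds plus 3 SD, cut at about 21% in these data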;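 also: 0% = DMSO alone and 100% = DMSO wells spiked with extra 5 µM PC-3 D3A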
Target sequence (P42574 whole entry D9A/D28A/D175A): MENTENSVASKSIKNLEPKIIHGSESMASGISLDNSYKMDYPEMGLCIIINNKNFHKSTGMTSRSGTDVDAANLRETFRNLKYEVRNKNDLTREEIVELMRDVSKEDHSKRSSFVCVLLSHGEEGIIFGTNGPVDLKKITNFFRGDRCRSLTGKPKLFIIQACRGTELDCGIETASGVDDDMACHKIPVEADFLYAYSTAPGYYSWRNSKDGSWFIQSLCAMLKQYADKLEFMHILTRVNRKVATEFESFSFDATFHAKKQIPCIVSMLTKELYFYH
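System: Procaspase-3 D3A mutant. Medium: Zinc-free 300 mM NaCl, 50 mM HEPES, 0.01% Triton X-100. Schedule: 1 h preincubation plus 2 h reaction at 25 °C. Measured by: 405 nm absorbance of p-nitroaniline, reads at 0 and 120 min. Read-out: percent activation relative to control range.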
Fam108B inh: counter-screen for RBBP9 inhibitors: inhibitors of mouse Fam108B; recombinant Fam108B, FP-Rh probe fluorescence polarization; inhibition, % at 9.51 µM; 300,000 compounds, 0.33% hits;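 active = inhibition above the screen mean inhibition plus 3 SD, computed separately per campaign, cut at about 18% in these data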;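 also: inhibitors lower polarization as less probe binds the enzyme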
PME-1 inh: blocks human protein phosphatase methylesterase 1 | 320,000 compounds, 0.53% hits | recombinant PME-1, FP-Rh probe fluorescence polarization | inhibition, % at 5.9 µM | AID 2130 | Q9Y570;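 active = inhibition above the campaign mean of all compounds plus 3 SD, cut at about 26% in these data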;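 also: competitive labeling of PME-1 active site by serine hydrolase directed probe; 0% = PME-1 with DMSO and 100% = wells lacking PME-1 enzyme; inhibitors block probe labeling so polarization falls and inhibition rises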
proCasp7 act: counter-screen for procaspase-3 activators: activators of human procaspase-7; recombinant procaspase-7, Ac-DEVD-pNA absorbance 405 nm; D23A/D198A/D206A triple mutant, cannot self-cleave; scale: DMSO 0, 5 µM enzyme 100; activation, % at 8.5 µM; 330,000 compounds, 0.093% hits;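 active = percent activation above the screen-wide mean plus 3 SD, cut at about 25% in these data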
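Test system: Procaspase-7 triple mutant (PC-7 D3A). Also added: Ac-DEVD-pNA substrate, 400 µM as added. Schedule: 1 h enzyme–compound preincubation and 2 h substrate reaction, both 25 °C. Signal: p-Nitroaniline absorbance at 405 nm, read at 0 and 120 min. Control set: low DMSO alone, high DMSO plus 5 µM PC-7.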
LYPLA2 confirm: LYPLA2 (human) inhibition, confirmation counter-screen | shares compounds with LYPLA2 counter | recombinant LYPLA2, FP-Rh probe fluorescence polarization | inhibition, % at 5.9 µM | 1,100 compounds, 72% hits;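 active = mean inhibition across replicates above the hit cutoff set in the primary screen, cut at about 26% in these data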;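 also: blocked labeling of the enzyme by serine hydrolase FP-Rh probe lowers polarization; 0% = enzyme with DMSO and 100% = wells lacking LYPLA2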
LYPLA2 gel ABPP: blocks human acyl-protein thioesterase 2 in gel ABPP; 150 compounds, 30% hits; inhibition, % at 20 µM; rhLYPLA2 in mouse brain proteome, gel ABPP FP-Rh; shares compounds with LYPLA2 counter;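 active = inhibition of LYPLA2 enzyme probe labeling above about 50%, limit read from the data; inactive = inhibition below that limit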;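 also: loss of FP-Rh probe labeling of the LYPLA2 gel band measured as band density; 0% = DMSO only control band and 100% = blank gel background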
Active calls of the source: *; . = no result shown.

SMILES | LYPLA2 counter | LYPLA1 counter | procasp3 activ | Fam108B inh | PME-1 inh | proCasp7 act | LYPLA2 confirm | others
COc1cccc(CN(C)C(=O)CSC(C)C(=O)Nc2cc(C)on2)c1OC (stereo not given) | 2.7 | 0.9 | -0.5 | 0.2 | -2.4 | 2.9 | .
C[C@]1(CO)CCC[C@@]2(C)C1CC[C@@H](CO)[C@@H]2CCc1ccoc1 (stereo not given in full) | -1.1 | -0.7 | 0.6 | -1.8 | 0.3 | 0.1 | .
COc1ccc(/C=C2\SC(=O)N(CC(=O)Nc3cccnc3)C2=O)cc1OC | 35.4* | 0.5 | -0.7 | -1.1 | -1.5 | -10.5 | 26.2*
O=C(CN1CCN(C(=O)CNC(=O)c2ccc(N3CCCC3=O)cc2)CC1)Nc1ccccc1Cl | 49.8* | 3.4 | 2.4 | . | -1.4 | 5.0 | 45.7*
CN(C)c1cccc(C(=O)NNC(=O)CN2C(=O)C3CC=CCC3C2=O)c1 (stereo not given) | . | . | 7.5 | . | . | 0.8 | .
O=C(CN1C(=O)S/C(=C\c2ccc(C(=O)O)cc2)C1=O)Nc1ccccc1 | 58.4* | 2.3 | 0.0 | -8.2 | 1.0 | -0.5 | 66.7* | LYPLA2 gel ABPP=63.0*
O=C(NNc1ccccc1[N+](=O)[O-])Nc1ccc(Cl)c(Cl)c1 | 49.0* | -10.3 | 2.5 | -13.4 | -5.2 | -1.9 | 43.8*
CC(=O)Oc1ccc2c(C)cc(=O)oc2c1 | 3.1 | 1.4 | -24.2 | -0.3 | 0.1 | 3.2 | .
COc1ccc([C@H]2CC(=O)C=C(c3cccc(C#N)c3)C2)cc1 | 32.6* | 12.2 | -2.4 | . | -1.0 | 6.0 | 26.1*
CCN1CCN(S(=O)(=O)c2ccc(Cl)c(C(=O)Nc3nnc(C)s3)c2)CC1 | 3.1 | 1.5 | 6.8 | -0.9 | -7.6 | 4.2 | .
O=c1c2ccccc2nc(N/N=C/c2ccc(O)cc2)n1O | -8.9 | -0.2 | 6.1 | 0.5 | -8.8 | 16.0 | .
COCCN(C(=O)COC(=O)c1cc2ccccc2cc1O)c1c(N)n(Cc2ccccc2)c(=O)[nH]c1=O | 3.1 | -0.9 | -7.6 | -3.1 | 2.8 | 1.5 | .
CCN(CC)c1ccc(S(=O)(=O)N2CCOCC2)cc1NC(=O)Nc1ccccc1 | . | . | -7.2 | . | . | 4.0 | .
CCCCOc1ccccc1C(=O)NNC(=S)NC(=O)c1ccccc1[N+](=O)[O-] | 5.0 | -2.4 | 4.5 | -1.6 | 1.1 | 5.0 | .
CC12CCC(C(=O)N3CCCc4ccccc43)(OC1=O)C2(C)C (stereo not given) | 2.3 | 0.6 | 9.1 | 0.3 | -1.7 | -9.3 | .
COc1ccc(/C=C2\SC(=O)N(CC(=O)Nc3ccc(F)cc3)C2=O)cc1O | 48.6* | -14.3 | -18.0 | -6.3 | -5.7 | -109.7 | 53.6* | LYPLA2 gel ABPP=50.0*
CO/N=C/c1ccc(N2CCN(C(=O)c3ccc(C)cc3)CC2)c([N+](=O)[O-])c1 | 36.6* | 2.9 | -6.1 | 2.0 | 4.6 | -6.9 | 38.7*
N#CCc1ccccc1C(=O)OCC(=O)N(Cc1ccccc1)Cc1ccccc1 | -4.2 | -2.0 | 0.3 | . | 2.0 | -1.9 | .
CCCCCCCOc1ccc(OC(=O)c2ccncc2)cc1 | 32.1* | 3.2 | 2.8 | 1.6 | 0.3 | 1.9 | 48.6*
CC(=O)Nc1ccc(S(=O)(=O)NC2CCSc3ccccc32)cc1 (stereo not given) | 32.3* | 3.0 | 9.2 | 1.4 | 16.6 | -0.5 | 1.8
COc1cccc(NC(=O)CCC2CCN(C(=O)c3ccc(C(C)=O)s3)CC2)c1 | 27.1* | 1.5 | -0.7 | -1.8 | 5.7 | 2.1 | 32.5*
CN(C(=O)c1ccc(NC(=O)Cc2cccc(NC(=O)C3CCN(C(=O)C4CCCC4)CC3)c2)cc1)C1CCCC1 | 32.4* | 3.4 | -3.1 | . | -2.0 | -1.0 | -5.4
Cc1cc(C)n(Cc2ccc(C(=O)N/N=C/c3ccc(-c4ccc([N+](=O)[O-])cc4)o3)o2)n1 | 27.7* | 4.5 | 2.3 | 5.8 | 0.9 | 9.7 | 27.0*
Cc1cc(C(=O)O)ccc1-n1c(C)cc(C=C2C(=O)c3ccccc3C2=O)c1C | -3.7 | 1.2 | -7.6 | -1.5 | 1.6 | -12.8 | .
CC(C)NC(=O)NC(=O)COC(=O)c1cc(S(=O)(=O)N2CCCCC2)ccc1N1CCOCC1 | 26.6* | 1.5 | 9.8 | -1.3 | 0.1 | 6.5 | 24.4
SMILES | LYPLA2 counter | LYPLA1 counter | procasp3 activ | Fam108B inh | PME-1 inh | proCasp7 act | LYPLA2 confirm | others
Cc1ccc(S(=O)(=O)/N=C(/Nc2ccc([N+](=O)[O-])cc2[N+](=O)[O-])c2ccccc2)cc1 | . | . | -1.8 | . | . | 1.0 | .
Cc1nc([N+](=O)[O-])cn1-c1nc2ccccn2c1[N+](=O)[O-] | -4.1 | 1.2 | 1.6 | -0.8 | -0.8 | 7.2 | .
Cc1onc(-c2ccccc2Cl)c1C(=O)Nc1nnc(-c2ccc(F)cc2)s1 | 52.8* | -2.7 | 8.1 | -3.8 | -11.4 | -3.3 | 3.5
CC(=O)[C@H]1[C@H](c2cccc(Cl)c2)C(C#N)(C#N)[C@@H]2c3ccccc3C=CN21 | -17.2 | -5.5 | -6.5 | -6.3 | -12.2 | -16.7 | .
COc1ccc([C@H]2CC(=O)C=C(c3ccc(F)cc3OCc3ccccc3)C2)cc1OC | 26.5* | 2.2 | 2.1 | . | 2.6 | 2.8 | -4.0
CC(=O)c1cccc(OCC(=O)N2CCN(c3ccc(C(F)(F)F)cn3)CC2)c1 | 58.2* | 5.4 | -5.0 | 0.0 | 1.6 | 4.3 | 56.8* | LYPLA2 gel ABPP=45.0
O=C(NCc1ccccn1)c1ccc(OC2CCN(Cc3ccccc3)CC2)cc1 | 2.9 | 1.2 | 10.3 | 5.7 | 0.3 | 9.5 | .
CCN(CC)S(=O)(=O)c1ccc(N2CCOCC2)c(NC(=O)COc2ccccc2)c1 | 4.2 | 0.5 | -5.4 | -1.5 | 8.4 | 0.5 | .
CCOC(=O)c1ccc(S(=O)(=O)N2CCN(C3CCCC3)CC2)cc1 | -2.5 | -0.5 | 2.0 | 1.9 | -2.8 | 9.1 | .
Cc1ccc(Oc2ccc(Cl)cc2N)cc1 | 0.0 | 1.6 | 7.5 | -1.6 | 0.3 | -7.7 | .
CC(=O)c1ccc(OCC(O)CN2CCN(CCN3C(=O)c4cccc5cccc(c45)C3=O)CC2)cc1 (stereo not given) | 52.7* | 1.5 | -3.1 | 1.1 | 1.7 | -1.5 | 59.1* | LYPLA2 gel ABPP=20.0
Cc1ccc(Cl)cc1NC(=O)Cn1c(C)csc1=O | -0.4 | -4.2 | 7.1 | . | 0.4 | -9.1 | .
CC(=O)c1ccn(S(=O)(=O)c2ccccc2)c1 | 0.1 | 0.3 | -1.5 | -5.5 | -1.7 | 2.0 | .
CCCCCCCOc1ccc(OC(=O)c2cccnc2)cc1 | 40.9* | 1.1 | -7.0 | -4.5 | 3.4 | 9.1 | 47.9*
